From ChEMBL document CHEMBL1255300, “Pharmacodynamics of the antibacterial effect and emergence of resistance to tomopenem, formerly RO4908463/CS-023, in an in vitro pharmacokinetic model of Staphylococcus aureus infection” (Antimicrob Agents Chemother, 2008) come the findings set out here.

Broadly, the MIC is the smallest concentration in the dilution series that meets the test's criterion for growth inhibition. A higher MIC goes with a less susceptible organism.

Structures are written as SMILES. In brackets after ≈: the same amount, converted by molar mass. Activity calls are given as the source filed them. Bounds are passed on as bounds.

Experiment [1] concerns Staphylococcus aureus. In words: Antibacterial activity against methicillin-resistant Staphylococcus aureus 33827 infected in in vitro pharmacokinetic model assessed as time required to 99% killing at 1500 mg, iv every 8 hrs using 10^8 CFU/ml inoculum. The experiment is classed as functional. An outline of the steps:
(§1)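 Single-compartment dilutional in vitro PK model, 10% Mueller-Hinton broth, 37°C, stirred, dilution 132 ml/h. […] Inoculum 10^6 CFU/ml (added 45 min pre-dose) or 10^8 CFU/ml (run overnight). Viable counts by spiral plating, beta-lactamase neutralization, detection limit 10^2 CFU/ml. At least triplicate.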

Experiment [2] deals with Staphylococcus aureus. In words: AUBKC (0 to 24 hrs) in methicillin-resistant Staphylococcus aureus 33827 infected in in vitro pharmacokinetic model at 750 mg, iv every 8 hrs using 10^6 CFU/ml inoculum. In kind it is functional. The essentials: (§2)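 Single-compartment dilutional in vitro PK model at 37°C in 10% Mueller-Hinton broth, stirred, flow 132 ml/h. […] Inoculum 10^6 CFU/ml added 45 min before dosing, or 10^8 CFU/ml run overnight. Viable counts with β-lactamase neutralisation. AUBKC by log-linear trapezoidal rule, at least triplicate.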

Experiment [3] relates to Staphylococcus aureus. In words: AUBKC (0 to 24 hrs) in methicillin-resistant Staphylococcus aureus 33829 infected in in vitro pharmacokinetic model at 1500 mg, iv every 8 hrs using 10^6 CFU/ml inoculum. The experiment is classed as functional. An outline of the steps:
as §2

The subject of experiment [4] is Staphylococcus aureus. In words: AUBKC (0 to 24 hrs) in methicillin-resistant Staphylococcus aureus 33820 infected in in vitro pharmacokinetic model at 1500 mg, iv every 8 hrs using 10^6 CFU/ml inoculum. The experiment is classed as functional. The essentials: as §2
Experiment [5] deals with Staphylococcus aureus. In words: AUBKC (0 to 48 hrs) in methicillin-resistant Staphylococcus aureus 33829 infected in in vitro pharmacokinetic model at 1500 mg, iv every 8 hrs using 10^6 CFU/ml inoculum. The experiment is classed as functional. The essentials: as §2
Experiment [6] concerns Staphylococcus aureus. In words: Antibacterial activity against methicillin-resistant Staphylococcus aureus 33921 by 10% MH broth method. The experiment is classed as functional. The essentials: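 MIC by CLSI broth dilution, or by broth dilution in 10% Mueller-Hinton broth at nondoubling dilutions.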
Experiment [7] relates to Staphylococcus aureus. In words: T>MIC in methicillin-sensitive Staphylococcus aureus 5956 infected in vitro pharmacokinetic model at 750 mg, iv every 8 hrs. In kind it is functional.
Experiment [8] relates to Staphylococcus aureus. In words: Antibacterial activity against methicillin-resistant Staphylococcus aureus 33827 infected in in vitro pharmacokinetic model assessed as time required to 99.9% killing at 750 mg, iv every 8 hrs using 10^8 CFU/ml inoculum. The experiment is classed as functional. The essentials: as §1
The subject of experiment [9] is Staphylococcus aureus. In words: AUBKC (0 to 48 hrs) in methicillin-resistant Staphylococcus aureus 33922 infected in in vitro pharmacokinetic model at 750 mg, iv every 8 hrs using 10^8 CFU/ml inoculum. The experiment is classed as functional. An outline of the steps:
as §2

Experiment [10] deals with Staphylococcus aureus. In words: Antibacterial activity against methicillin-sensitive Staphylococcus aureus 5956 assessed as viable count at 2 times of MIC after 24 hrs using 10^6 CFU/ml inoculum. In kind it is functional, organism-based.
Experiment [11] deals with Staphylococcus aureus. In words: T>MIC in methicillin-resistant Staphylococcus aureus 33820 infected in vitro pharmacokinetic model at 750 mg, iv every 8 hrs. The experiment is classed as functional.
Experiment [12] deals with Staphylococcus aureus. In words: Antibacterial activity against methicillin-resistant Staphylococcus aureus 33820 in in vitro pharmacokinetic model assessed as viable count at 4 times of MIC. The experiment is classed as functional. An outline of the steps:
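Population analysis before drug exposure (time 0). Model samples were plated on nutrient agar without drug and with tomopenem at 2×, 4× and 6× MIC (10% MHB MIC), and growth was recorded as log CFU/ml. Detection limit 2 log10.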

Experiment [13] relates to Staphylococcus aureus. In words: T>MIC for static effect in methicillin-resistant Staphylococcus aureus 33922 in in vitro pharmacokinetic model after 24 hrs using 10^6 CFU/ml inoculum. In kind it is functional.
The test system of experiment [14] is Staphylococcus aureus. In words: T>MIC for 1-log drop in count in methicillin-sensitive Staphylococcus aureus 5956 in in vitro pharmacokinetic model after 24 hrs using 10^6 CFU/ml inoculum. The experiment is classed as functional. An outline of the steps:
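Dose-ranging: 7–13 simulated regimens per strain giving T>MIC of 0–100% (MIC from 10% MHB), at 106 or 10^8 CFU/ml as stated.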

Experiment [15] relates to Staphylococcus aureus. In words: T>MIC for 2-log drop in count in methicillin-resistant Staphylococcus aureus 33922 in in vitro pharmacokinetic model after 24 hrs using 10^6 CFU/ml inoculum. In kind it is functional.
For experiment [16], the system named is Staphylococcus aureus. In words: T>MIC for 3-log drop in count in methicillin-resistant Staphylococcus aureus 33922 in in vitro pharmacokinetic model after 24 hrs using 10^6 CFU/ml inoculum. The experiment is classed as functional.
Experiment [17] relates to Staphylococcus aureus. In words: T>MIC for 2-log drop in count in methicillin-resistant Staphylococcus aureus 33827 in in vitro pharmacokinetic model after 24 hrs using 10^8 CFU/ml inoculum. The experiment is classed as functional.
For experiment [18], the system named is Staphylococcus aureus. In words: Antibacterial activity against methicillin-resistant Staphylococcus aureus 33815 infected in in vitro pharmacokinetic model assessed as reduction in viable count at 750 mg, iv every 8 hrs measured after 48 hrs using 10^6 CFU/ml inoculum. The experiment is classed as functional. An outline of the steps:
(§3)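 Single-compartment dilutional in vitro PK model, 37°C, stirred, in 10% Mueller-Hinton broth. […] Inoculum 10^6 CFU/ml from a 24-h plate culture was added 45 min before dosing. Viable counts by spiral plating on nutrient agar with β-lactamase neutralization. Log change was taken from time 0; detection limit 10^2 CFU/ml; at least triplicate.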

The subject of experiment [19] is Staphylococcus aureus. In words: Antibacterial activity against methicillin-resistant Staphylococcus aureus 33922 infected in in vitro pharmacokinetic model assessed as reduction in viable count at 1500 mg, iv every 8 hrs measured after 36 hrs using 10^6 CFU/ml inoculum. The experiment is classed as functional.
Experiment [20] has as its system Staphylococcus aureus. In words: Antibacterial activity against methicillin-resistant Staphylococcus aureus 33820 infected in in vitro pharmacokinetic model assessed as reduction in viable count at 1500 mg, iv every 8 hrs measured after 48 hrs using 10^6 CFU/ml inoculum. In kind it is functional. The essentials:
as §3

For the compound `C[C@@H](O)[C@H]1C(=O)N2C(C(=O)O)=C(S[C@H]3C[C@@H](C(=O)N4CC[C@H](NC(=O)CNC(=N)N)C4)N(C)C3)[C@H](C)[C@H]12` [TOMOPENEM], the Time in [1] and in [8] was 12 h each time. Also, the AUBC in [2] amounted to 27.4 log10CFU/ml.hr; in experiment [3], 30 log10CFU/ml.hr; in experiment [4] it was 23.4 log10CFU/ml.hr; in experiment [5], 37.4 log10CFU/ml.hr; in experiment [9] it was 81.5 log10CFU/ml.hr. Also, the MIC in [6] turned out to be 0.06 µg/mL (≈ 0.112 µM). The “fT>MIC” value in experiment [7] is given as 100%; in experiment [11], 73%; in experiment [13], 1.3%; in experiment [14], 7.4%; in experiment [15], 5.4%; in experiment [16] it was 9.4%. The “fT>MIC” value in experiment [17] came out at 39.6%. For the same compound, in experiment [10], the result was inactive. The log10CFU/ml is less than 2 in experiment [12], 4.2 in experiment [18], 4.2 in [19] and 4.2 in [20].
